In brackets after ≈: the same amount, converted by molar mass.
Columns and labels:
Type in all cases: functional
[1] = system: Staphylococcus aureus; test: Antimicrobial activity against mupirocin-susceptible methicillin-resistant Staphylococcus aureus assessed as resistant rate by broth microdilution method
How it was run: (§1)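 Clinical MRSA isolates (4,980) from 32 Canadian hospitals, 1995–2004, confirmed by multiplex PCR for mecA and nuc. Susceptibility done by broth microdilution following CLSI guidelines. Inducible clindamycin resistance in macrolide-resistant isolates detected by standardized disk approximation test. Isolates grouped as high-level mupirocin-resistant or mupirocin-susceptible. Resistance rates expressed as percentage of isolates per group.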

[2] = system: Staphylococcus aureus; test: Antimicrobial activity against mupirocin-resistant methicillin-resistant Staphylococcus aureus by broth microdilution method; how it was run: as §1
[3] = system: Staphylococcus aureus; test: Antimicrobial activity against mupirocin-susceptible methicillin-resistant Staphylococcus aureus by broth microdilution method; how it was run: as §1
[4] = system: Staphylococcus aureus; test: Antimicrobial activity against mupirocin-resistant methicillin-resistant Staphylococcus aureus assessed as resistant rate by broth microdilution method; how it was run: as §1

`CN(C)[C@@H]1C(O)=C(C(N)=O)C(=O)[C@@]2(O)C(O)=C3C(=O)c4c(O)cccc4[C@@](C)(O)[C@H]3C[C@@H]12` [TETRACYCLINE] showed an Activity [1] of 23%, an MIC [2] of at least 512 µg/mL and an MIC90 [2] of under 4 µg/mL. It also gave an MIC [3] of at most 4 µg/mL, an MIC90 [3] of over 16 µg/mL and an Activity [4] of 7%.

Compound `CO[C@H]1/C=C/O[C@@]2(C)Oc3c(C)c(O)c4c(O)c(c(/C=N/N5CCN(C)CC5)c(O)c4c3C2=O)NC(=O)/C(C)=C\C=C\[C@H](C)[C@H](O)[C@@H](C)[C@@H](O)[C@@H](C)[C@H](OC(C)=O)[C@@H]1C` [RIFAMPIN] has an Activity [1] of 2%, an MIC [2] of at least 512 µg/mL and an MIC90 [2] of under 0.5 µg/mL. The MIC [3] was at most 4 µg/mL, the MIC90 [3] was under 0.5 µg/mL and the Activity [4] was 4%.

`CCC[C@@H]1C[C@@H](C(=O)N[C@@H]([C@H]2O[C@H](SC)[C@H](O)[C@@H](O)[C@H]2O)[C@H](C)Cl)N(C)C1` [CLINDAMYCIN] gave an Activity [1] of 86%, an MIC [2] of at least 512 µg/mL and an MIC90 [2] of over 8 µg/mL. For the same compound, the MIC [3] was at most 4 µg/mL, the MIC90 [3] was over 8 µg/mL and the Activity [4] was 85%.

`C/C(=C\C(=O)OCCCCCCCCC(=O)O)C[C@@H]1OC[C@H](C[C@@H]2O[C@H]2[C@@H](C)[C@H](C)O)[C@@H](O)[C@H]1O` [MUPIROCIN] was tested, and the Activity [1] was 0%, the MIC [2] was at least 512 µg/mL and the MIC90 [2] was over 512 µg/mL. It also gave an MIC [3] of at most 4 µg/mL, an MIC90 [3] of 0.5 µg/mL (≈ 0.999 µM) and an Activity [4] of 100%.

For `O=C(O)c1cn(C2CC2)c2cc(N3CCNCC3)c(F)cc2c1=O` [CIPROFLOXACIN], the Activity [1] was 90%, the MIC [2] was at least 512 µg/mL and the MIC90 [2] was over 8 µg/mL. It also gave an MIC [3] of at most 4 µg/mL, an MIC90 [3] of over 8 µg/mL and an Activity [4] of 75%.

Work on `CC[C@H]1OC(=O)[C@H](C)[C@@H](O[C@H]2C[C@@](C)(OC)[C@@H](O)[C@H](C)O2)[C@H](C)[C@@H](O[C@@H]2O[C@H](C)C[C@H](N(C)C)[C@H]2O)[C@](C)(O)C[C@@H](C)C(=O)[C@H](C)[C@@H](O)[C@]1(C)O` [ERYTHROMYCIN] yielded an Activity [1] of 94%, an MIC [2] of at least 512 µg/mL and an MIC90 [2] of over 8 µg/mL. For the same compound, the MIC [3] was at most 4 µg/mL, the MIC90 [3] was over 8 µg/mL and the Activity [4] was 86%.

`CC(=O)O[C@H]1C[C@@]2(C)[C@@H](C[C@@H](O)[C@H]3[C@@]4(C)CC[C@@H](O)[C@@H](C)[C@@H]4CC[C@@]32C)/C1=C(\CCC=C(C)C)C(=O)O` [FUSIDIC ACID] gave an Activity [1] of 4%, an MIC [2] of at least 512 µg/mL and an MIC90 [2] of over 8 µg/mL. It also gave an MIC [3] of at most 0.5 µg/mL, an MIC90 [3] of 0.5 µg/mL (≈ 0.968 µM) and an Activity [4] of 21%.

`CN[C@H](CC(C)C)C(=O)N[C@H]1C(=O)N[C@@H](CC(N)=O)C(=O)N[C@H]2C(=O)N[C@H]3C(=O)N[C@H](C(=O)N[C@H](C(=O)O)c4cc(O)cc(O)c4-c4cc3ccc4O)[C@H](O)c3ccc(c(Cl)c3)Oc3cc2cc(c3O[C@@H]2O[C@H](CO)[C@@H](O)[C@H](O)[C@H]2O[C@H]2C[C@](C)(N)[C@H](O)[C@H](C)O2)Oc2ccc(cc2Cl)[C@H]1O` [VANCOMYCIN] gave an Activity [1] of 0%, an MIC [2] of at least 512 µg/mL and an MIC90 [2] of 1 µg/mL (≈ 0.69 µM). It also gave an MIC [3] of at most 4 µg/mL, an MIC90 [3] of 1 µg/mL (≈ 0.69 µM) and an Activity [4] of 0%.

With `CC(=O)NC[C@H]1CN(c2ccc(N3CCOCC3)c(F)c2)C(=O)O1` [LINEZOLID] the Activity [1] was 0%, the MIC [2] was at least 512 µg/mL and the MIC90 [2] was 2 µg/mL (≈ 5.93 µM). It also gave an MIC [3] of at most 4 µg/mL, an MIC90 [3] of 1 µg/mL (≈ 2.96 µM) and an Activity [4] of 0%.

— ChEMBL document CHEMBL1137649, “Mupirocin-resistant, methicillin-resistant Staphylococcus aureus strains in Canadian hospitals” (2007)
